{"source": "paper PMC7106486", "about": "(Science translational medicine, 2019)", "key": {"[1]": {"system": "Klk6 and cytokine (Il6, Il17a, Il17f) mRNA in murine skin", "experiment": "Klk6 and cytokine mRNA expression on murine skin", "assay_type": "in vivo, mouse C57BL/6", "details": "synthetic autoinducing peptide 10 μg with S. aureus 1 × 10^7 CFU, 48 hours", "how_it_was_run": "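Male C57BL/6 mice, 8 weeks old, shaved and Nair-depilated (2 min), then rested 48 h. S. aureus USA300 LAC (agr type I, from 18 h cultures in 3% TSB at 37°C), 1 × 10^7 CFU in 3% TSB (100 μl), applied with synthetic autoinducing peptide (10 μg, DMSO) on 2-cm2 gauze under Tegaderm to back skin for 48 h. Applied CFU confirmed next day; n = 5.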"}, "[2]": {"system": "clinical S. aureus strains expressing PSMα", "experiment": "Protection against clinical S. aureus strains expressing PSMα"}, "[3]": {"system": "murine back skin treated with S. aureus", "experiment": "Transepidermal water loss", "assay_type": "in vivo, mouse C57BL/6", "details": "synthetic autoinducing peptide 10 μg with S. aureus 1 × 10^7 CFU, 48 hours", "how_it_was_run": "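Back skin of 8-week male C57BL/6 mice depilated (shave plus Nair 2 min), allowed 48 h barrier recovery. S. aureus USA300 LAC agr type I (1 × 10^7 CFU, 100 μl 3% TSB) plus synthetic autoinducing peptide (10 μg, DMSO) applied on 2-cm2 gauze under Tegaderm for 48 h. Transepidermal water loss measured by Tewameter on treated skin; n = 5.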"}, "[4]": {"system": "S. aureus USA300 LAC agr type I P3-YFP", "experiment": "S. aureus agr activity, P3-YFP reporter, in vitro", "assay_type": "cell-based", "details": "synthetic peptide, overnight culture"}}, "data": [{"substance": "S-Y-N-V-c(C-G-G-Y-F) [S. hominis C5 autoinducing peptide]", "values": [{"measurement": "Klk6 expression on murine skin (in words)", "setting": "[1]", "value": "inhibited TEWL, Klk6"}, {"measurement": "protection against clinical S. aureus strains (in words)", "setting": "[2]", "value": "protective against clinical S. aureus strains expressing PSMα"}, {"measurement": "TEWL on murine skin (in words)", "setting": "[3]", "value": "inhibited TEWL"}, {"measurement": "inhibition of S. aureus agr activity (in words)", "setting": "[4]", "value": "potently inhibited S. aureus agr activity in a dose-dependent manner"}, {"measurement": "inhibition of S. aureus agr activity (in words)", "setting": "[4]; listed as SYNVCGGYF", "value": "highly potent inhibitor of S. aureus agr activity"}]}]}
